In the library only some 1.2% were active in any assay of this set; here they are far more common.
G6PDH counter: L. mesenteroides G6PDH inhibition counter-screen; inhibition, % at 5 µM; hit rate 0.12% among 200,000; Purified L. mesenteroides G6PDH, diaphorase/resazurin coupled fluorescence, 45 min; in the data active means inhibition above about 50%
HKDC1 inhibitor: inhibitors of human hexokinase HKDC1. Q2TB90. recombinant HKDC1, G6PDH/diaphorase resazurin coupled fluorescence. inhibition, % at 20 µM. hit rate 0.16% among 340,000. AID 493160;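 active means inhibition above about 35% when tested at 20 µM, limit read from the data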;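 further: plate controls were DMSO wells with enzyme for no effect and DMSO wells lacking enzyme for full effect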
Target sequence (Q2TB90 whole entry, looked up): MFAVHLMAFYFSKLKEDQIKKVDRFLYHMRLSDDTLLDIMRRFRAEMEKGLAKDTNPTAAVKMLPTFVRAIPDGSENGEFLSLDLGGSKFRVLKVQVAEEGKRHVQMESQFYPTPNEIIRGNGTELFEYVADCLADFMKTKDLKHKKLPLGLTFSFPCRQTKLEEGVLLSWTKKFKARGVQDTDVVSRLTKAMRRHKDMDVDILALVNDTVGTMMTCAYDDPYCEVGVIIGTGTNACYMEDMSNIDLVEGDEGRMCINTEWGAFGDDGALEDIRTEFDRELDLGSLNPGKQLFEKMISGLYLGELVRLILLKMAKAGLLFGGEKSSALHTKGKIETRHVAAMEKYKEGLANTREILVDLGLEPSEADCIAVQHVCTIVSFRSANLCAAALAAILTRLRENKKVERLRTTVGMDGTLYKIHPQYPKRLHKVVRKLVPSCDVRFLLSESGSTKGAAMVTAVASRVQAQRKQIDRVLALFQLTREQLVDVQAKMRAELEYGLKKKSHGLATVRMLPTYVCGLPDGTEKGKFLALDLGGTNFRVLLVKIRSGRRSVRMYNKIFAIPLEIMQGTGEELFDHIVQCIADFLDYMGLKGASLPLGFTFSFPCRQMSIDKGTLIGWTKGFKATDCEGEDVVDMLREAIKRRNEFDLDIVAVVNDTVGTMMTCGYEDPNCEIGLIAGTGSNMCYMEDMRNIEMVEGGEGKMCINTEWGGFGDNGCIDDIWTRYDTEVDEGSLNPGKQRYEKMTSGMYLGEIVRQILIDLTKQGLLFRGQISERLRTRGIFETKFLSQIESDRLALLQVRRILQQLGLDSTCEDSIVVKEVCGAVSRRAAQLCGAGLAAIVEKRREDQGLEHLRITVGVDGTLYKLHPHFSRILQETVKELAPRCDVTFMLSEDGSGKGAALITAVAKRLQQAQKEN
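Test system: Recombinant HKDC1 (HK5) hexokinase enzyme, produced in-house | Input: HKDC1 at 5 µg/mL | Buffer or medium: Tris pH 8.0 buffer with MgCl2, Tween-20, BSA, BME | Schedule: 90 min reaction incubation at room temperature, dark | Technique: Resazurin-to-resorufin fluorescence via G6PDH and diaphorase coupling, 525/613 nm | Controls: DMSO wells with and without enzyme mix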
Diaph inh CS: inhibits diaphorase or chemically oxidizes, flagging diaphorase assay artifacts; hit rate 0.69% among 190,000; diaphorase resazurin-to-resorufin fluorescence, NADH, 16 min; bacterial (C. kluyveri) enzyme, not human; inhibition, % at 20 µM;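 active means primary screen inhibition at 20 µM above a set limit, cut at about 50% in these data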;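 further: plate controls were DMSO with full reaction for no effect and wells lacking NADH for full effect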
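Test system: Clostridium kluyveri diaphorase enzyme / Quantity: diaphorase at 0.14 U/mL in enzyme working solution / Incubation: 16-min room-temperature incubation before reading / Benchmarks: NADH-free wells as positive control, DMSO-only neutral wells / Signal: resorufin fluorescence 544/590 nm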
PfG6PD inh: PfG6PD (Plasmodium falciparum) enzyme inhibition; PfGluPho enzyme, NADPH resazurin-diaphorase fluorescence; inhibition, % at 20 µM; hit rate 0.78% among 350,000; AID 504690;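 active means inhibition reaching at least a set limit at 20 µM in the primary screen, cut at about 59% in these data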;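 further: 0% = DMSO wells with substrate and 100% = DMSO wells lacking glucose-6-phosphate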
Tb hexokinase: T. brucei hexokinase 1 inhibition. recombinant TbHK1, G6PDH-coupled NADH A340. inhibition, % at 10 µM. hit rate 0.11% among 220,000. AID 1430;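 active means inhibition of 50% or more in the single-dose primary screen; inactive means inhibition below 50%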
HKDC1 act conf: HKDC1 (human) activation, single-dose confirmed. shares compounds with HKDC1 inhibitor. recombinant HKDC1, G6PDH/diaphorase resazurin fluorescence; stronger effect = lower value. inhibition, % at 20 µM. hit rate 14% among 740;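 active means inhibition at or below a set negative limit, negative inhibition meaning the enzyme was activated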
PfG6PD confirm: PfG6PD inhibition, single-dose confirmed. AID 504753. inhibition, % at 20 µM. recombinant PfGluPho, NADPH-diaphorase-resazurin fluorescence. hit rate 34% among 2,400. shares compounds with PfG6PD inh;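 active means inhibition of at least 50% at 20 µM in any single replicate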;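 further: 0% = DMSO with substrate and 100% = DMSO lacking glucose-6-phosphate substrate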
Diaph ctr 10uM: counter-screen for P. falciparum G6PD inhibitors: diaphorase inhibitors, oxidizers; hit rate 39% among 820; shares compounds with PfG6PD inh; diaphorase-coupled resazurin reduction, fluorescence, NADPH 10 uM; inhibition, % at 20 µM; AID 504862;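 active means average inhibition reaching 50% or more with the compound at 20 µM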;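 further: resorufin red fluorescence formed as diaphorase reduces resazurin using NADPH; 0% = DMSO with enzyme and 100% = DMSO without enzyme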
Diaphorase 30uM: counter-screen for P. falciparum G6PD inhibitors: diaphorase inhibitors, oxidizers; shares compounds with PfG6PD inh; Diaphorase/resazurin coupled assay, resorufin fluorescence, 30 uM NADPH; inhibition, % at 20 µM; hit rate 29% among 820;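 active means inhibition averaging 50% or more, tested at 20 µM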;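 further: 0% = DMSO with enzyme and 100% = DMSO wells lacking diaphorase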
* = called active by the depositor; nt = no result given; ! = not active in a repeat.

SMILES	G6PDH counter	HKDC1 inhibitor	Diaph inh CS	PfG6PD inh	Tb hexokinase	PfG6PD confirm	others
COc1cccc(NC(=O)CCC2CCN(C(=O)C(OC)c3ccccc3)CC2)c1 (stereo not drawn)	nt	nt	nt	4	nt	nt
CC1(C)Cc2ccccc2C2=NNC(=O)C2=N1	52*	53*	69*	108*	22	94*	HKDC1 act conf=37;Diaph ctr 10uM=93*;Diaphorase 30uM=93*
CC(C)c1nc2oc3c(NCc4ccccn4)ncnc3c2c2c1COC(C)(C)C2	nt	35*	nt	65*	nt	28	HKDC1 act conf=-4
CCC(C)C(N)C1=NC(C(=O)N[C@@H](CC(C)C)C(=O)N[C@H](CCC(=O)[O-])C(=O)N[C@H](C(=O)N[C@H]2CCCCNC(=O)[C@H](CC(N)=O)NC(=O)[C@@H](CC(=O)[O-])NC(=O)[C@H](Cc3cnc[nH]3)NC(=O)[C@@H](Cc3ccccc3)NC(=O)[C@H]([C@@H](C)CC)NC(=O)[C@@H](CCCN)NC2=O)[C@@H](C)CC)CS1.[Zn+2] (stereo partly drawn)	nt	92*	nt	64*	nt	26	HKDC1 act conf=75
CC[C@@]1(C(=O)OC)N[C@H](CN(C)S(=O)(=O)c2ccc(C(C)(C)C)cc2)[C@@H]2C(=O)N(C)C(=O)[C@@H]21	nt	-3	nt	8	nt	nt
COc1ccc(CN2C=C3C(=O)C(C)(OC(=O)C4CCCC4)C(=O)C=C3C=C2c2ccsc2)cc1 (stereo not drawn)	nt	35*	nt	67*	-13	38	HKDC1 act conf=-19
CN(C)c1ncc(C2=C(Cl)C(=O)C(N3CCCC3)=C(Cl)C2=O)s1	nt	35*	nt	91*	-10	98*	HKDC1 act conf=20;Diaph ctr 10uM=35;Diaphorase 30uM=30
CCc1ccc(S(=O)(=O)/N=C2\C=C(Nc3cccc(C(=O)O)c3)C(=O)c3ccccc32)cc1	nt	53*	nt	61*	nt	41	HKDC1 act conf=65
O=S(=O)(Cc1ncc(C(F)(F)F)cc1Cl)c1ccccc1	nt	-3	nt	-1	nt	nt
Cn1cccc1/C=N/n1c(-c2ccc(Cl)cc2)n[nH]c1=S	-14	1	28	32	-10	nt
COc1ccc([N+](=O)[O-])cc1NC(=O)COC(=O)C12CC3CC(CC(O)(C3)C1)C2	nt	nt	nt	-13	nt	nt
Cc1cccn2c(=O)c3cc(C(N)=S)c(=N)n(CCCN4CCOCC4)c3nc12	2	-54	18	45	-16	nt	HKDC1 act conf=-13
Cc1ccc([C@@H]2CC(=O)[C@@H]3CN(S(=O)(=O)c4ccc(C)cc4)[C@H](c4ccc(Cl)cc4)C[C@@H]3N2S(=O)(=O)c2ccc(Cl)cc2)cc1	nt	nt	nt	0	nt	nt
C=CCc1cccc(/C=N/NC(=O)c2ccccc2Br)c1O	-1	-15	1	75*	-7	27
COc1ccc2cc(/C=N/NC(=O)c3c(Cl)cnn3C)c(Cl)nc2c1	-2	-75	-9	-5	2	nt	HKDC1 act conf=-13
CCn1c(SC(C)C(=O)Nc2nccs2)nnc1-c1ccncc1 (stereo not drawn)	nt	0	nt	4	nt	nt
C[C@@H]1CN([C@@H](C)CO)C(=O)c2cc(Br)cnc2O[C@H]1CN(C)C(=O)Cc1ccccn1	nt	nt	nt	5	nt	nt
COCCCN1C(=O)C(O)=C(C(=O)c2ccco2)C1c1ccccc1 (stereo not drawn)	2	-5	12	4	-12	nt
C/C(=N\Nc1cccc([N+](=O)[O-])c1)c1cc(F)ccc1O	nt	-4	nt	84*	-16	16
O=C1CCC(=O)N1c1nc2nc(-c3ccccc3)cc(=O)n2[nH]1	1	-10	9	-12	-4	nt
O=c1[nH]c(=O)c2[nH]c(=S)[nH]c2[nH]1	nt	5	nt	66*	nt	28
CCOc1ccccc1N(CC(=O)N/N=C/c1cc(Br)ccc1OC)S(C)(=O)=O	-4	1	23	118*	-3	72*	Diaph ctr 10uM=70*;Diaphorase 30uM=56*
CN=c1scc(C)n1/N=C/c1cc(Br)c(O)c(OC)c1	1	3	10	-3	-15	nt
O=C(c1cc(C2CC2)nn1-c1ccccc1)N1CCN(Cc2c(F)cccc2Cl)CC1	nt	-2	nt	4	nt	nt
COc1ccc(C(=O)NNC(=O)c2ccccn2)cc1	11	-12	16	13	29	nt
SMILES	G6PDH counter	HKDC1 inhibitor	Diaph inh CS	PfG6PD inh	Tb hexokinase	PfG6PD confirm	others
COc1cc(NS(=O)(=O)c2ccc(NC(=O)c3ccc(F)cc3)cc2)ncn1	nt	-59	nt	-5	nt	nt	HKDC1 act conf=-33
COc1ccc(OC)c(-c2c3c([nH]c(=S)c2C#N)CCCC3)c1	3	2	11	61*	-6	27
CN(C)c1ccc(/C=N/N2C(=N)N(c3ccccc3)C(=S)C2=Nc2ccccc2)cc1	nt	nt	nt	nt	-13	nt
O=C(CNC(=O)c1ccncc1)N/N=C/c1ccc(O)cc1O	nt	-41	nt	-13	-50	nt	HKDC1 act conf=-25
CSc1nc(=S)cc(C)[nH]1	nt	-6	nt	70*	-7	18
COc1cc(N=c2ssnc2Cl)c(OC)cc1Cl	10	-46	36	105*!	21	64*	HKDC1 act conf=-57*;Diaph ctr 10uM=-15;Diaphorase 30uM=-18
COc1ccc2nc(C)cc(SCC(=O)N/N=C/c3ccccc3)c2c1	3	-6	9	59	7	11
O=C(C1=C(c2ccccc2)C(=O)c2ccccc2C1=O)c1ccccc1	58*	58*	40	116*	-5	79*	HKDC1 act conf=52;Diaph ctr 10uM=84*;Diaphorase 30uM=81*
Cc1ccc(SC2=C(N(C)C)C(=O)c3ccccc3C2=O)cc1	nt	57*	nt	65*	nt	14	HKDC1 act conf=60
Cc1cc(C)c(S(=O)(=O)/N=C2/C=C(SCC(=O)O)C(=O)c3ccccc32)cc1C	51*	51*	29	106*	4	95*	HKDC1 act conf=30;Diaph ctr 10uM=48;Diaphorase 30uM=36
O=C1C(=O)c2c(C(=O)c3ccccc3)coc2-c2ccccc21	61*	51*	62*	117*	9	107*	HKDC1 act conf=53;Diaph ctr 10uM=94*;Diaphorase 30uM=100*
CCCc1ccc(/C=C2\C(=O)c3ccccc3C(O)=C2C(=O)OCC)cc1	-24	nt	46	nt	9	nt
NC(=O)C1CCN(C2CC(=O)N(c3ccc(F)c(Cl)c3)C2=O)CC1 (stereo not drawn)	2	0	15	-15	4	nt
O=[N+]([O-])c1ccc(N/N=C/c2ccc(O)c(O)c2O)c(S(=O)(=O)N2CCOCC2)c1	24	38*	88*	66*	-1	62*	HKDC1 act conf=9;Diaph ctr 10uM=30;Diaphorase 30uM=28
c1ccc(C2=Nn3c(Cn4nnc5ccccc54)nnc3SC2)cc1	nt	-1	nt	26	-1	nt
CCc1ccc(S(=O)(=O)/N=C2\C=C(Nc3ccc(O)cc3)C(=O)c3ccccc32)cc1	nt	32	nt	94*	nt	32	HKDC1 act conf=6
CNc1ccc(Br)cc(C(=O)/C=C/c2ccc(OC)cc2OC)c1=O	21	25	42	37	-13	nt
N=C1N(c2ccccc2)C(=S)C(=Nc2ccccc2)N1c1ccccc1	nt	-77	nt	65*	nt	26	HKDC1 act conf=4
O=C(O)CSc1cc(NS(=O)(=O)c2ccc(Cl)cc2)c2ccccc2c1O	nt	65*	nt	109*	nt	91*	HKDC1 act conf=46;Diaph ctr 10uM=56*;Diaphorase 30uM=41
CC(OC(=O)c1cc(O)c2ccccc2c1O)C(=O)Nc1ccc(C(N)=O)cc1 (stereo not drawn)	nt	39*	nt	72*	nt	33	HKDC1 act conf=28
CC(NC(=O)c1sc2cc([N+](=O)[O-])ccc2c1Cl)C(C)(C)C (stereo not drawn)	10	-76	-4	97*	25	70*	HKDC1 act conf=-39*;Diaph ctr 10uM=0;Diaphorase 30uM=-3
Clc1ccc(C2Nc3cccc4cccc(c34)N2)cc1Cl	nt	6	nt	30	nt	nt
C/C(=N\NC(=O)c1cc(-c2cccnc2)nc2ccccc12)c1ccc(O)cc1O	-8	-40	20	-29	24	nt	HKDC1 act conf=-3
COc1ncnc2c1oc1nc(C(C)C)c3c(c12)CC(C)(C)OC3	6	53*	88*	62*	-8	37	HKDC1 act conf=43
CCOC(=O)c1ccc(N=C2C(=S)N(c3ccc(C(=O)OCC)cc3)C(=N)N2/N=C/c2ccccc2)cc1	2	-136	-1	29	-33	nt	HKDC1 act conf=-34

Screening data deposited in PubChem by several laboratories.
